L major viab – reduces viability of Leishmania major promastigotes | AID 1063 | resazurin fluorescence viability | hit rate 9% among 200,000 | inhibition, % at 10 µM; in the data active means inhibition above about 50%;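 further: promastigotes grown with compound for 44 hours at 28 °C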
Dynein transport – dynein cargo transport inhibition; 3617.4 mouse cells, GR-EGFP nuclear translocation imaging; test concentration mostly 20 µM; stimulated with dexamethasone, 1 µM; hits give low values; AID 1381; hit rate 0.47% among 220,000; z-score, hits read low;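 active means plate z-score of nuclear minus cytoplasmic receptor signal below a set negative limit, without overly bright fluorescence or cell loss, cut at about -3.5 in these data, passing the limit was not always enough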;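 further: z-score of nuclear minus cytoplasmic ring GR-EGFP intensity difference per well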
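Also added – dexamethasone, 1.0 µM final · Buffer or medium – tet-free, stripped-serum medium · Schedule – induction 48 h, compound 1 h, agonist 30 min · Detection – formaldehyde fixation, Hoechst nuclear stain, 10x automated fluorescence imaging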
MT stabilizer – microtubule stabilizers in HeLa cells; AID 2205; HeLa tubulin immunostaining HCS, 24 h; share of cells brighter than vehicle mean+2SD; % tubulin-high responders, % at 10 µM; hit rate 0.83% among 200,000;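 active means plate Z-score above 3 for both tubulin-high and condensed-nucleus cell shares, with cell loss under 80%, at 10 µM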;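 further: anti alpha tubulin signal scored within the nucleus-defined area of each cell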
bCat nuc transl – beta-catenin nuclear translocation modulation | HeLa beta-catenin nuclear translocation, immunofluorescence imaging | nuclear translocation activity, % at 5 µM | hit rate 0.3% among 190,000 | AID 1665;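 active means nuclear translocation activity above 50% at 5 µM, with a well cell count of 50 or more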;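 further: per-cell ratio of nuclear to cytoplasmic median beta-catenin stain intensity; plate controls were DMSO negative control for no effect and GSK-3 inhibitor IX positive control for full effect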
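Test system: human HeLa cells, endogenous beta-catenin. Times: 24 h compound exposure, 37°C. Measured by: beta-catenin immunofluorescence imaging with DAPI.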
HSV augment – HSV replication enhancement. hit rate 0.005% among 220,000. maximum fold increase. AID 1956. HSV replication augmentation in cells, fold increase; in the data active means maximum fold increase above about 1.5; tested in PC3 cells
An asterisk follows results filed as active; i = inactive; / = no result shown. In the library only some 8.9% were active in any assay of this set; here they are far more common.

SMILES	L major viab	Dynein transport	MT stabilizer	bCat nuc transl	HSV augment
COc1ccc(NS(=O)(=O)c2cc(S(C)(=O)=O)ccc2C)cc1	49	-0.7	4	1	i
Cc1ccccc1CN(C)CC(=O)Nc1ccccc1-c1ccccc1	12	-0.095	4	-1	i
O=C(NCc1ccco1)c1cccc(NC(=O)c2ccco2)c1	79*	-0.67	1	-2	i
Cc1cc(C(=O)CN2C(=O)CN(C)C2=O)c(C)n1-c1cccc(S(=O)(=O)N2CCOCC2)c1	-6	-0.59	3	2	i
COc1ccc(CC(=O)NNC(=O)CCc2ccccc2)cc1OC	-3	-0.43	5	0	i
O=c1cc(-c2ccccc2)[nH]c2cc(Cl)ccc12	2	-0.38	4	/	i
CC(C)Oc1ccccc1C1Nc2ccccc2C(=O)N1c1ccc2c(c1)OCCO2 (stereo unspecified)	63*	0.022	3	0	i
O=S(=O)(c1ccc(NC(=S)NCCc2ccccc2)cc1)N1CCOCC1	69*	0.57	5	-3	i
Cc1ccc(CN2CCN(Cc3ccc(-n4cccn4)cc3C)CC2CCO)cc1 (stereo unspecified)	21	-0.37	4	0	i
Cc1ccc(N(CC(=O)NCCc2ccc(F)cc2)S(=O)(=O)c2ccc(Cl)c([N+](=O)[O-])c2)c(C)c1	54*	-2.9	40	-1	i
CC1(c2ccccc2)CC(C)(C)N(C(=O)CSc2nnc(N)s2)c2ccccc21 (stereo unspecified)	15	-0.21	2	2	i
Cc1cc(NC(=O)CCN2CCC(C(N)=O)CC2)ccc1Br	82*	2.5	1	-5	i
COc1ccc(CN2CCN(C3CCOCC3)CC2CCO)c(C)c1C (stereo unspecified)	81*	0.99	4	-1	i
CCC(=O)Oc1ccc(C(CC)C(CC)c2ccc(OC(=O)CC)cc2)cc1 (stereo unspecified)	0	-0.21	3	/	i
COc1ccc(C(=O)C(CCC(CNC(C)(C)C)C(=O)c2ccc(OC)cc2)CNC(C)(C)C)cc1 (stereo unspecified)	100*	-2.1	2	13	i
CCc1ccc(NC(=S)N(Cc2cccnc2)Cc2ccco2)cc1	100*	-0.66	3	-1	i
O=C(Oc1c(CN2CCOCC2)cc(Cl)c2cccnc12)c1ccccc1F	101*	-0.76	5	-1	i
COc1ccc(Nc2nc(-c3sc(NC(C)=O)nc3C)cs2)cc1	-2	-0.04	23*	/	/
CCOc1cc(C)c(S(=O)(=O)N2CCCCC2)cc1C	-4	-0.2	4	-4	i
CCN(CC)C(=O)C1CCCN(c2ccc([N+](=O)[O-])cc2/C=N/NC(=O)c2cccc(Br)c2)C1 (stereo unspecified)	41	-1.2	1	-2	i
N#C/C(=C\c1ccccc1C(F)(F)F)C(=O)Nc1ccccc1	2	0.1	3	0	i
CCN(CC)P(=O)(Nc1cccc(C(F)(F)F)c1)c1ccc(N(C)C)cc1NC(=O)c1ccco1 (stereo unspecified)	91*	0.058	5	-2	i
Cc1sc2nc(CN3CCCC3)nc(N3CCN(S(=O)(=O)c4cccs4)CC3)c2c1C	56*	-0.19	4	-2	i
COc1cc(CNC2CCCCCC2)cc(OC)c1OC	0	-0.13	3	4	i
Cc1cc(C)n(-c2nc3c(c(=O)[nH]c(=O)n3C)n2CC(C)C)n1	-8	1.2	5	1	i
SMILES	L major viab	Dynein transport	MT stabilizer	bCat nuc transl	HSV augment
O=C(CCN1CCc2ccccc2CC1)c1ccc2c(c1)OCCO2	89*	-3.3	1	/	i
Cc1ccc2[nH]c3c(c2c1)CN(C(=O)CN1c2ccc(F)cc2CCC1C)CC3 (stereo unspecified)	33	0.38	38*	30	i
COc1ccc(C2=NN(C(=S)Nc3ccccc3)C(c3ccccc3)C2)cc1 (stereo unspecified)	96*	0.42	1	/	i
CC1=CC(=O)N(c2cccc(C(F)(F)F)c2)C1c1ccc(Cl)cc1 (stereo unspecified)	18	-0.27	1	/	i
COc1cc(/C=C(/C#N)c2nc3ccccc3c(=O)[nH]2)ccc1O	17	0.48	2	-5	i
O=C(Oc1cccc2cccnc12)c1ccc(N2C(=O)C3C4CCC(C4)C3C2=O)cc1 (stereo unspecified)	99*	-0.5	3	1	i
COC(=O)c1cc([N+](=O)[O-])ccc1N1CCN(Cc2ccccc2)CC1	44	-0.87	3	/	i
CCc1c(C)[nH]c2c1C(=O)C(CN1CCOCC1)CC2 (stereo unspecified)	/	/	/	/	i

Assay outcomes as filed in PubChem BioAssay.
